The source of these data is ChEMBL document CHEMBL1140675, “Discovery of a novel class of benzazepinone Na(v)1.7 blockers: potential treatments for neuropathic pain” (Bioorg Med Chem Lett, 2007).

For data set [1], the target named is Sodium channel protein type 9 subunit alpha (Homo sapiens, UniProt Q15858). In words: Blockade of human Nav1.7 by FRET assay. In outline:
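Functional membrane-potential assay of channel block on human Nav1.7; read-out is FRET between two membrane-associated dyes; IC50 in nM.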

Another data set deals with hERG (KCNH2) (Homo sapiens, UniProt Q12809). In words: Displacement of [35S]-MK0499 from human ERG receptor expressed in HEK293 cells at 10 uM. The data set is classed as cell-based. The following applies: HEK293 cells expressing human ERG, probe [35S]-MK0499. In outline: (§1)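 Binding assay measuring displacement of radiolabelled ligand (35S-MK-0499 for hERG; 3H-diltiazem for Cav1.2); % inhibition at 10 µM test compound.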
In general terms: Loss of bound radioactivity is the signal in a displacement assay; it reports binding, not function.

For data set [2], the target named is Cav1.2 (L-type calcium channel subunit alpha-1C) (Homo sapiens, UniProt Q13936). The experiment in a line: Displacement of [3H]diltiazem from human Cav1.2 expressed in HEK293 cells at 10 uM. The class given is cell-based. The following applies: HEK293 cells expressing human Cav1.2, probe [3H]diltiazem. In short, it runs like this:
as §1

A short description of data set [3]: Bioavailability in rat at 3.0 mg/kg, po. The class given is ADME, organism-based. The settings on record: in vivo.
The nature of data set [4]: Plasma clearance in rat at 1.0 mg/kg, iv or 3.0 mg/kg, po. The class given is ADME, organism-based.
Data set [5] is described as follows: Cmax in rat at 1.0 mg/kg, iv or 3.0 mg/kg, po. The class given is ADME, organism-based. The settings on record: in vivo.
Data set [6] in a line: Half life in rat at 1.0 mg/kg, iv or 3.0 mg/kg, po. The class given is ADME, organism-based. The settings on record: in vivo.

Chain of Sodium channel protein type 9 subunit alpha (Q15858 whole entry): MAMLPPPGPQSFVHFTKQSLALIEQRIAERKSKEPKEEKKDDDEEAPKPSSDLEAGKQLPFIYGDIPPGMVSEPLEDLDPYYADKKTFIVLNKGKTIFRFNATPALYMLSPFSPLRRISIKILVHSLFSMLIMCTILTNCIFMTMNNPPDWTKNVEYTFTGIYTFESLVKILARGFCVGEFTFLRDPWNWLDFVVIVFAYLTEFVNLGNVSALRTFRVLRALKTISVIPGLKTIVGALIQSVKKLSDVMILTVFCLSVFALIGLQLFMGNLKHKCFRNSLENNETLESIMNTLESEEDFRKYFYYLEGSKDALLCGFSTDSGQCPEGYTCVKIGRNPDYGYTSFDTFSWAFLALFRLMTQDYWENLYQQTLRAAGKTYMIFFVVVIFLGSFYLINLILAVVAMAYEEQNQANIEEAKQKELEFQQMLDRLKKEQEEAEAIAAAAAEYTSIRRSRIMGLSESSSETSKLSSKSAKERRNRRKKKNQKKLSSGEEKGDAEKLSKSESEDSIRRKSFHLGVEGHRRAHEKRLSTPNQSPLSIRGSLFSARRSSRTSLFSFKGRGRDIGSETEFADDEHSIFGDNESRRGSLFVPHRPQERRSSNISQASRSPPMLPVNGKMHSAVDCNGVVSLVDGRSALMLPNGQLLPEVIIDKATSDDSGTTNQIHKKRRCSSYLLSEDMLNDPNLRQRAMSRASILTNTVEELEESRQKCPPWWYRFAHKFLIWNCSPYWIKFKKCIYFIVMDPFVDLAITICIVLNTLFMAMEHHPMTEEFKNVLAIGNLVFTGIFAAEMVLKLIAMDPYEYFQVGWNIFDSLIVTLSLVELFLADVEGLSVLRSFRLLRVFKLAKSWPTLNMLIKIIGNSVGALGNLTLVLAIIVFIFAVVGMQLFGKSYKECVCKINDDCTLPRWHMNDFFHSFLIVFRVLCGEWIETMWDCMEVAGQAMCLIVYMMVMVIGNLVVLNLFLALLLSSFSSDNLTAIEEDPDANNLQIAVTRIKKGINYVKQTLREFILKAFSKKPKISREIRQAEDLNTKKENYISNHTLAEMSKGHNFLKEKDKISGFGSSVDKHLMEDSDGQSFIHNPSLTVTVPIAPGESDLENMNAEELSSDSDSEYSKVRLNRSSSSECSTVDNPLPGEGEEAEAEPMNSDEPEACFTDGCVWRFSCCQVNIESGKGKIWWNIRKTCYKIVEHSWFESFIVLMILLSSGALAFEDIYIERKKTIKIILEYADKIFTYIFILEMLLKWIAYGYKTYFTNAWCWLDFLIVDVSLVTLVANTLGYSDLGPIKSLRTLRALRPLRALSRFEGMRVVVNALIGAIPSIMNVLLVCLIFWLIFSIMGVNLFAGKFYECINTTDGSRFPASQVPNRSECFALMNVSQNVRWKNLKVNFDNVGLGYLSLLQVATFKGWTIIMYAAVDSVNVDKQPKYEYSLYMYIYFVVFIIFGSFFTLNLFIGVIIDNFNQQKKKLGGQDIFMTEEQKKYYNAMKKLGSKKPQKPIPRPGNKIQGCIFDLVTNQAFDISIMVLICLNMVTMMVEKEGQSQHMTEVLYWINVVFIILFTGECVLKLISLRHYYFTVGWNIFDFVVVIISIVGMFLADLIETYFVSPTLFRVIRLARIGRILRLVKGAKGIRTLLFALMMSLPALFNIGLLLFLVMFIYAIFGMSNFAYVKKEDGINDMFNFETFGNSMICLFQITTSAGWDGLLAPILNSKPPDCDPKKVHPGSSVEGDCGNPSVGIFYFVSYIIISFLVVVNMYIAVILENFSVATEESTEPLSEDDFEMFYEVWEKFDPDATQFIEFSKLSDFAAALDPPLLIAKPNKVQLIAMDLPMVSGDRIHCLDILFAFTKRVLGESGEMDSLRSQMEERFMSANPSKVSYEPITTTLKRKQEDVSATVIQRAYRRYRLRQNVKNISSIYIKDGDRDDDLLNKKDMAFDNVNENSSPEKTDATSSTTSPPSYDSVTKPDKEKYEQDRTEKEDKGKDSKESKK
Chain of Cav1.2 (L-type calcium channel subunit alpha-1C) (Q13936 whole entry): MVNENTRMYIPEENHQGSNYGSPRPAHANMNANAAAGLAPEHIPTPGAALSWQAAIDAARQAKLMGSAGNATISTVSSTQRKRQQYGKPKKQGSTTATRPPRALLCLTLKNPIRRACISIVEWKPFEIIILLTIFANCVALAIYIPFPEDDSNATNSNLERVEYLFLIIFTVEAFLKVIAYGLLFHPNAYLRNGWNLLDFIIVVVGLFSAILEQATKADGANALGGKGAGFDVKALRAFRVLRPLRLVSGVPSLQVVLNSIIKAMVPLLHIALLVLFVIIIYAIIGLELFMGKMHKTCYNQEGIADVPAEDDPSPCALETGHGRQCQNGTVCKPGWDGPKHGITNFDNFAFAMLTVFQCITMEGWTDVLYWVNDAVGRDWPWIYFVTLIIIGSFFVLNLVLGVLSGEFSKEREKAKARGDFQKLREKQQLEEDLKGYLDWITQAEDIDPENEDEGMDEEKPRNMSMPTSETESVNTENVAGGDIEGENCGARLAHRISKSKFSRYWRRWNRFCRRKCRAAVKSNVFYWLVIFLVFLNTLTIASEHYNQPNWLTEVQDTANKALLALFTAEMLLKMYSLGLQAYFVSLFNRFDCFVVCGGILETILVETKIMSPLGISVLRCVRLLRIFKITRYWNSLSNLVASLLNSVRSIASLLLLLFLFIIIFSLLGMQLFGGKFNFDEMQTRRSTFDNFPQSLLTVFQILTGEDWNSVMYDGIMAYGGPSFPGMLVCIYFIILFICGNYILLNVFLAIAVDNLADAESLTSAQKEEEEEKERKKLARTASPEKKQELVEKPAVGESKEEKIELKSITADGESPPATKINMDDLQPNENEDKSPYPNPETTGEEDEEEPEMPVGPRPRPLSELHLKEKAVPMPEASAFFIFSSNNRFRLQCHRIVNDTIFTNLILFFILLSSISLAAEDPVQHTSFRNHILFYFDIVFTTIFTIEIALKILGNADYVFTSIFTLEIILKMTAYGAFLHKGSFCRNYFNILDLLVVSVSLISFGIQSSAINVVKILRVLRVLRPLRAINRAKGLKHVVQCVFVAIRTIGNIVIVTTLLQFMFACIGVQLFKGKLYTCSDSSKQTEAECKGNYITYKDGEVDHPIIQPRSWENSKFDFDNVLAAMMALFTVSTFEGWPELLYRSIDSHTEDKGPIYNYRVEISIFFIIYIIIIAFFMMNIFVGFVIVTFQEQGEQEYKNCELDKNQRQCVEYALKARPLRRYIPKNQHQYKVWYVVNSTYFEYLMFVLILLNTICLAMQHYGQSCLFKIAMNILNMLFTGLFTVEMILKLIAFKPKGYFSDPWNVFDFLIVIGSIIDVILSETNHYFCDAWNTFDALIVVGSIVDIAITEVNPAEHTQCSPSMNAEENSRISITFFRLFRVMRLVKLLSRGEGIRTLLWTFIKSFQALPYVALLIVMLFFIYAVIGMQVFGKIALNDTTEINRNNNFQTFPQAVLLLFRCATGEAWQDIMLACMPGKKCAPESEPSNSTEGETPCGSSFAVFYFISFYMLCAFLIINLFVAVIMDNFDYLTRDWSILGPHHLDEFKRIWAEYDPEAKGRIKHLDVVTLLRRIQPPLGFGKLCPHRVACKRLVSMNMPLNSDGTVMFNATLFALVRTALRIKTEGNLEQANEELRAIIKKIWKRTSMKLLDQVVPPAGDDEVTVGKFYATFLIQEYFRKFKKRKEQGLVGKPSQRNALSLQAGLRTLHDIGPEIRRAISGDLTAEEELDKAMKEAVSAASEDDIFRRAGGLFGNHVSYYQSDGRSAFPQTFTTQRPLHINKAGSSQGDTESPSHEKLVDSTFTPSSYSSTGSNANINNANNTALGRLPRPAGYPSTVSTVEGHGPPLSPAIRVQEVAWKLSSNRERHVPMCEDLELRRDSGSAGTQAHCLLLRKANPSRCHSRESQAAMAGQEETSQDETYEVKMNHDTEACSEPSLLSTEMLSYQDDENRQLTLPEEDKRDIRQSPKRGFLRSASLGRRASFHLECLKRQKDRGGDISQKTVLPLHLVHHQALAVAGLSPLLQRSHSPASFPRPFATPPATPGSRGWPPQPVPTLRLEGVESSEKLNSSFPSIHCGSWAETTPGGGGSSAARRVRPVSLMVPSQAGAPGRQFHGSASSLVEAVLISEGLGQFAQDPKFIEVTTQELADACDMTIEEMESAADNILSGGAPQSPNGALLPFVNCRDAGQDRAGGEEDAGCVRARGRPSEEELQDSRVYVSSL

As for `CN1C(=O)[C@H](NC(=O)CCc2ccccc2)N=C(c2ccccc2)c2ccccc21`, the IC50 in data set [1] is > 1000 nM.

`CC(C)N1C(=O)[C@H](NC(=O)[C@@H](Cc2cccc(C(F)(F)F)c2)NC(=O)OC(C)(C)C)CCc2ccccc21` registered an IC50 in data set [1] of 295 nM. Further, the inhibition at 10 µM on hERG (KCNH2) came out at 15%; in data set [2], 19%.

Consider `CC(C)N1C(=O)[C@H](NC(=O)[C@@H](Cc2ccc(C(F)(F)F)cc2)NC(=O)OC(C)(C)C)CCc2ccccc21`, for which the IC50 in data set [1] is > 1000 nM.

Take `CN1C(=O)[C@H](NC(=O)[C@@H](CC2CCCCC2)NC(=O)OC(C)(C)C)N=C(c2ccccc2)c2ccccc21`: the IC50 in data set [1] is > 1000 nM.

Regarding `CN1C(=O)[C@H](NC(=O)[C@@H](CCc2ccccc2)NC(=O)OC(C)(C)C)N=C(c2ccccc2)c2ccccc21`, the midpoint of inhibition in data set [1], the IC50, lay at 238 nM.

On to `CN1C(=O)[C@H](NC(=O)[C@@H](Cc2cccnc2)NC(=O)OC(C)(C)C)N=C(c2ccccc2)c2ccccc21`, for which, in data set [1], the IC50 was determined as 978 nM.

For the compound `CN1C(=O)[C@H](NC(=O)[C@@H](Cc2ccccc2)NCCC(C)(C)C)N=C(c2ccccc2)c2ccccc21`, the IC50 in data set [1] was > 1000 nM.

Regarding `CN1C(=O)[C@H](NC(=O)[C@@H](Cc2ccccc2)N(C)C(=O)OC(C)(C)C)N=C(c2ccccc2)c2ccccc21`, in data set [1], the IC50 is > 1000 nM.

For `COC(=O)N[C@H](Cc1ccccc1)C(=O)N[C@@H]1N=C(c2ccccc2)c2ccccc2N(C)C1=O`, in data set [1], the IC50 is > 1000 nM.

Consider `CN1C(=O)[C@H](NC(=O)[C@@H](Cc2ccccc2)NC(=O)C2CC2)N=C(c2ccccc2)c2ccccc21`, for which, in data set [1], the IC50 is > 1000 nM.

Consider `CC(C)N1C(=O)[C@H](NC(=O)[C@@H](Cc2cccc(F)c2C(F)(F)F)NC(=O)OC(C)(C)C)CCc2ccccc21`, for which it took 65 nM to reach half-maximal inhibition in data set [1] (IC50). Besides, the inhibition at 10 µM came out at 39% at hERG (KCNH2) and 87% in data set [2].

On to `CC(C)N1C(=O)[C@H](NC(=O)[C@@H](Cc2c(F)cccc2C(F)(F)F)NC(=O)OC(C)(C)C)CCc2ccccc21`, for which the bioavailability in data set [3] was 28%. For the same compound, the clearance in data set [4] came to 32 mL/min/kg. For the same compound, in data set [5], the Cmax is 330 nM. In data set [1], the IC50 was 32 nM. The half-life in data set [6] is 2.5 h. Moreover, the results for the inhibition at 10 µM (on hERG (KCNH2); in data set [2]) were 43% and 81%, respectively.

For `C[C@@H](NC(=O)OC(C)(C)C)C(=O)N[C@@H]1N=C(c2ccccc2)c2ccccc2N(C)C1=O`, in data set [1], the IC50 was > 1000 nM.

On to `CN1C(=O)[C@H](NC(=O)[C@@H](Cc2ccccc2)NS(C)(=O)=O)N=C(c2ccccc2)c2ccccc21`, for which, in data set [1], the IC50 was > 1000 nM.

As to `CN1C[C@H](NC(=O)[C@@H](Cc2ccccc2)NC(=O)OC(C)(C)C)CCc2ccccc21`, the half-inhibitory concentration (IC50) in data set [1] is > 1000 nM. This compound had an inhibition at 10 µM on hERG (KCNH2) of 28%.

With `CC(C)S(=O)(=O)N[C@H](Cc1ccccc1)C(=O)N[C@@H]1N=C(c2ccccc2)c2ccccc2N(C)C1=O`, the IC50 in data set [1] is > 1000 nM.

For the compound `CN1CCCC[C@@H](NC(=O)[C@@H](Cc2ccccc2)NC(=O)OC(C)(C)C)C1=O`, the IC50 in data set [1] is > 1000 nM.

With `CC(C)N1C(=O)[C@H](NC(=O)[C@@H](Cc2cccc(F)c2)NC(=O)OC(C)(C)C)CCc2ccccc21`, it took 9 nM to reach half-maximal inhibition in data set [1] (IC50). For the same compound, the values for the inhibition at 10 µM (at hERG (KCNH2); in data set [2]) were 8% and 0%, respectively.

Take `CC(C)N1C(=O)[C@H](NC(=O)[C@@H](Cc2cc(F)ccc2F)NC(=O)OC(C)(C)C)CCc2ccccc21`: the IC50 in data set [1] turned out to be 23 nM. The inhibition at 10 µM on hERG (KCNH2) was found to be 6%; in data set [2], 24%.

On to `CC(C)N1C(=O)[C@H](NC(=O)[C@@H](Cc2c(F)cccc2F)NC(=O)OC(C)(C)C)CCc2ccccc21`, for which the midpoint of inhibition in data set [1], the IC50, lay at 14 nM. In addition, the inhibition at 10 µM turned out to be 4% at hERG (KCNH2) and 36% in data set [2].

As for `CN1C(=O)[C@H](NC(=O)[C@@H](Cc2ccccc2F)NC(=O)OC(C)(C)C)N=C(c2ccccc2)c2ccccc21`, the 50% inhibitory concentration (IC50) in data set [1] turned out to be 87 nM.

In data set [1], `CN1C(=O)[C@H](NC(=O)[C@@H](Cc2ccc(F)cc2)NC(=O)OC(C)(C)C)N=C(c2ccccc2)c2ccccc21` showed an IC50 of 71 nM.

Compound `CN1C(=O)[C@H](NC(=O)[C@@H](Cc2cscn2)NC(=O)OC(C)(C)C)N=C(c2ccccc2)c2ccccc21` came in with an IC50 in data set [1] of 684 nM.

For `CN1C(=O)[C@H](NC(=O)[C@H](N)Cc2ccccc2)N=C(c2ccccc2)c2ccccc21`, the IC50 in data set [1] was > 1000 nM.

Regarding `CC(C)N1C(=O)[C@H](NC(=O)[C@@H](Cc2ccccc2)NC(=O)OC(C)(C)C)CCc2ccccc21`, the IC50 in data set [1] was 45 nM. For the same compound, the inhibition at 10 µM at hERG (KCNH2) was determined as 6%.

As for `CN1C(=O)[C@H](NC(=O)[C@@H](Cc2ccccc2)NC(=O)OC(C)(C)C)CCc2ccccc21`, 192 nM corresponded to half-maximal inhibition in data set [1] (IC50).

With `CC(C)(C)OC(=O)N[C@H](Cc1ccccc1)C(=O)N[C@@H]1CCc2ccccc2N(CC(F)(F)F)C1`, the IC50 in data set [1] was 145 nM. In addition, at hERG (KCNH2), the inhibition at 10 µM came to 40%.

Take `CN1C(=O)[C@H](NC(=O)[C@@H](Cc2ccccc2)NS(=O)(=O)c2ccccc2)N=C(c2ccccc2)c2ccccc21`: the IC50 in data set [1] is > 1000 nM.

Regarding `CC(C)(C)OC(=O)N[C@H](Cc1ccccc1)C(=O)N[C@@H]1CCc2ccccc2N(CC(F)(F)F)C1=O`, the midpoint of inhibition in data set [1], the IC50, lay at 150 nM. For the same compound, the inhibition at 10 µM on hERG (KCNH2) was 16%.

Compound `CC(C)(C)OC(=O)N[C@H](Cc1ccccc1)C(=O)N[C@@H]1CCc2ccccc2N(CC2CC2)C1=O` came in with an IC50 in data set [1] of 78 nM. Further, on hERG (KCNH2), the inhibition at 10 µM is 15%.

Turning to `CN1C(=O)[C@H](NC(=O)[C@@H](Cc2ccccc2)NC(=O)OCc2ccccc2)N=C(c2ccccc2)c2ccccc21`, in data set [1], half-maximal inhibition (IC50) was put at 150 nM.

Take `CN1C(=O)[C@H](NC(=O)[C@@H](Cc2ccccc2)NC(=O)C(C)(C)C)N=C(c2ccccc2)c2ccccc21`: in data set [1], the IC50 was found to be 380 nM.

The compound `CC(C)(C)OC(=O)N[C@@H](CN[C@@H]1CCc2ccccc2N(CC(F)(F)F)C1=O)Cc1ccccc1` showed an IC50 in data set [1] of 885 nM. At hERG (KCNH2), this compound showed an inhibition at 10 µM of 79%.

As for `CN1C(=O)[C@H](NC(=O)[C@@H](Cc2cnc[nH]2)NC(=O)OC(C)(C)C)N=C(c2ccccc2)c2ccccc21`, the IC50 in data set [1] was > 1000 nM.

With `CN1C(=O)[C@H](NC(=O)[C@H](NC(=O)OC(C)(C)C)c2ccccc2)N=C(c2ccccc2)c2ccccc21`, in data set [1], the IC50 was 375 nM.

Turning to `CN1C(=O)[C@H](NC(=O)[C@@H](Cc2ccccc2)NC(=O)C23CC4CC(CC(C4)C2)C3)N=C(c2ccccc2)c2ccccc21`, 420 nM corresponded to half-maximal inhibition in data set [1] (IC50).

In the case of `CC(C)N1C(=O)[C@H](NC(=O)[C@@H](Cc2ccc(F)cc2)NC(=O)OC(C)(C)C)CCc2ccccc21`, in data set [1], the IC50 stood at 98 nM. Moreover, the inhibition at 10 µM (on hERG (KCNH2); in data set [2]) was 0% throughout.

Regarding `CC(C)N1C(=O)[C@H](NC(=O)[C@@H](Cc2ccccc2C(F)(F)F)NC(=O)OC(C)(C)C)CCc2ccccc21`, the bioavailability in data set [3] turned out to be 35%. In data set [4], this compound registered a clearance of 50 mL/min/kg. The compound also came in with a Cmax in data set [5] of 300 nM. For the same compound, in data set [1], the IC50 was 137 nM. In addition, the half-life in data set [6] was 2.1 h. At hERG (KCNH2), this compound returned an inhibition at 10 µM of 34%.

Turning to `CC(C)N1C(=O)[C@H](NC(=O)[C@H](Cc2ccccc2OC(F)(F)F)NC(=O)OC(C)(C)C)CCc2ccccc21`, in data set [1], the IC50 was found to be 214 nM. The inhibition at 10 µM at hERG (KCNH2) came out at 0%.

Turning to `CN1C(=O)[C@H](NC(=O)[C@@H](Cc2ccccc2)NC(=O)OC(C)(C)C)N=C(c2ccccc2)c2ccccc21`, the IC50 in data set [1] amounted to 125 nM.

A word on the IC50: it is the concentration that gives 50% inhibition. A high value points to a need for much substance. One may read the inhibition as the percentage by which the read-out fell short of the control. The bioavailability is the share of a dose that reaches the circulation, judged against a reference dose that is usually intravenous. Lower therefore signals little systemic uptake. Broadly, the Cmax is the maximum level reached in the sampled fluid or tissue. A word on the half-life: it is how long it takes for the measured level to halve. A low value points to rapid decline.
